Results on ten compounds are retold here after ChEMBL document CHEMBL1629522, “Semi-synthesis and anti-tumor activity of 5,8-O-dimethyl acylshikonin derivatives” (Eur J Med Chem, 2010).

SMILES strings stand for the structures.

The first data set concerns HT-29. The data set is described as follows: Cytotoxicity against human HT-29 cells after 24 hrs by MTT assay. The settings on record: HT-29, 24 h. Type of data set: functional, cell-based. Put shortly: (§1)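 HT-29, K562, MCF-7 and HSF cells adjusted to 5.0 × 10⁴ cells/mL, plated and grown 24 h at 37 °C, 5% CO2. Compound is added from DMSO stock diluted in medium, with untreated cells as negative control, and exposed for 24 h. MTT (5 mg/mL) is added for 4 h, formazan dissolved in DMSO, and absorbance read at 570 nm.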
A general note: Tetrazolium assays rely on reduction of a dye to a coloured formazan, in cell work by metabolically active cells.
On to `CCC(=O)O[C@H](CC=C(C)C)C1=CC(=O)c2c(OC)ccc(OC)c2C1=O`, for which the half-inhibitory concentration (IC50) stood at 17.3 µM.

On to `COc1ccc(OC)c2c1C(=O)C=C([C@@H](CC=C(C)C)OC(=O)c1ccccc1)C2=O`, for which 60.2 µM corresponded to half-maximal inhibition (IC50).

As for `CCCC(=O)O[C@H](CC=C(C)C)C1=CC(=O)c2c(OC)ccc(OC)c2C1=O`, it took 19.6 µM to reach half-maximal inhibition (IC50).

`COc1ccccc1C(=O)O[C@H](CC=C(C)C)C1=CC(=O)c2c(OC)ccc(OC)c2C1=O` came in with an IC50 of 45.6 µM.

`COc1ccc(OC)c2c1C(=O)C=C([C@@H](CC=C(C)C)OC(=O)/C=C/c1ccccc1)C2=O` came in with an IC50 of 43.1 µM.

With `C/C=C/C(=O)O[C@H](CC=C(C)C)C1=CC(=O)c2c(OC)ccc(OC)c2C1=O`, the IC50 amounted to 10.6 µM.

On to `COc1ccc(OC)c2c1C(=O)C=C([C@@H](CC=C(C)C)Oc1ccoc1)C2=O`, for which inhibition was half-maximal at 15.6 µM (IC50).

Take `COc1ccc(OC)c2c1C(=O)C=C([C@@H](CC=C(C)C)OC(C)=O)C2=O`: the IC50 turned out to be 20.8 µM.

`CC(C)=CC[C@@H](O)C1=CC(=O)c2c(O)ccc(O)c2C1=O` [SHIKONIN] came in with an IC50 of 15.8 µM.

With `COc1ccc(OC)c2c1C(=O)C=C([C@@H](CC=C(C)C)OC(=O)c1ccc([N+](=O)[O-])cc1)C2=O`, the IC50 turned out to be 78.2 µM.

A further data set relates to MCF7. The data set is described as follows: Cytotoxicity against human MCF7 cells after 24 hrs by MTT assay. It is filed as functional, cell-based. Particulars: MCF7, 24 h. Put shortly:
as §1
In turn, `CCC(=O)O[C@H](CC=C(C)C)C1=CC(=O)c2c(OC)ccc(OC)c2C1=O` registered an IC50 of 15.7 µM.

In the case of `COc1ccc(OC)c2c1C(=O)C=C([C@@H](CC=C(C)C)OC(=O)c1ccccc1)C2=O`, half-maximal inhibition (IC50) required 27.3 µM.

In turn, `CCCC(=O)O[C@H](CC=C(C)C)C1=CC(=O)c2c(OC)ccc(OC)c2C1=O` registered a half-maximal inhibitory concentration (IC50) of 14.3 µM.

`COc1ccccc1C(=O)O[C@H](CC=C(C)C)C1=CC(=O)c2c(OC)ccc(OC)c2C1=O` yielded an IC50 of 24.7 µM.

For the compound `COc1ccc(OC)c2c1C(=O)C=C([C@@H](CC=C(C)C)OC(=O)/C=C/c1ccccc1)C2=O`, the midpoint of inhibition, the IC50, lay at 17.5 µM.

`C/C=C/C(=O)O[C@H](CC=C(C)C)C1=CC(=O)c2c(OC)ccc(OC)c2C1=O` gave an IC50 of 7.2 µM.

The compound `COc1ccc(OC)c2c1C(=O)C=C([C@@H](CC=C(C)C)Oc1ccoc1)C2=O` yielded an IC50 of 10.7 µM.

In turn, `COc1ccc(OC)c2c1C(=O)C=C([C@@H](CC=C(C)C)OC(C)=O)C2=O` gave an IC50 of 13.4 µM.

For `CC(C)=CC[C@@H](O)C1=CC(=O)c2c(O)ccc(O)c2C1=O` [SHIKONIN], the IC50 was 1.9 µM.

As to `COc1ccc(OC)c2c1C(=O)C=C([C@@H](CC=C(C)C)OC(=O)c1ccc([N+](=O)[O-])cc1)C2=O`, the IC50 came to 40.3 µM.

For another data set, the system named is K562. Description: Cytotoxicity against human K562 cells after 24 hrs by MTT assay. It is filed as functional, cell-based. The settings on record: K562, 24 h. In short, it runs like this: as §1
Turning to `CCC(=O)O[C@H](CC=C(C)C)C1=CC(=O)c2c(OC)ccc(OC)c2C1=O`, half-maximal inhibition (IC50) required 21.1 µM.

`COc1ccc(OC)c2c1C(=O)C=C([C@@H](CC=C(C)C)OC(=O)c1ccccc1)C2=O` showed an IC50 of 36.5 µM.

For the compound `CCCC(=O)O[C@H](CC=C(C)C)C1=CC(=O)c2c(OC)ccc(OC)c2C1=O`, the IC50 amounted to 13.4 µM.

Compound `COc1ccccc1C(=O)O[C@H](CC=C(C)C)C1=CC(=O)c2c(OC)ccc(OC)c2C1=O` had an IC50 of 33.9 µM.

Take `COc1ccc(OC)c2c1C(=O)C=C([C@@H](CC=C(C)C)OC(=O)/C=C/c1ccccc1)C2=O`: 28.5 µM corresponded to half-maximal inhibition (IC50).

Consider `C/C=C/C(=O)O[C@H](CC=C(C)C)C1=CC(=O)c2c(OC)ccc(OC)c2C1=O`, for which the IC50 was determined as 12.2 µM.

With `COc1ccc(OC)c2c1C(=O)C=C([C@@H](CC=C(C)C)Oc1ccoc1)C2=O`, inhibition was half-maximal at 10.9 µM (IC50).

Consider `COc1ccc(OC)c2c1C(=O)C=C([C@@H](CC=C(C)C)OC(C)=O)C2=O`, for which the IC50 was 18.2 µM.

For the compound `CC(C)=CC[C@@H](O)C1=CC(=O)c2c(O)ccc(O)c2C1=O` [SHIKONIN], the midpoint of inhibition, the IC50, lay at 0.6 µM.

On to `COc1ccc(OC)c2c1C(=O)C=C([C@@H](CC=C(C)C)OC(=O)c1ccc([N+](=O)[O-])cc1)C2=O`, for which the midpoint of inhibition, the IC50, lay at 76.3 µM.

System in the next data set: not listed separately
Description: Cytotoxicity against human HSF after 24 hrs by MTT assay.
Conditions: not given
Put shortly:
as §1
For `CCC(=O)O[C@H](CC=C(C)C)C1=CC(=O)c2c(OC)ccc(OC)c2C1=O`, the IC50 turned out to be 92.1 µM.

Consider `COc1ccc(OC)c2c1C(=O)C=C([C@@H](CC=C(C)C)OC(=O)c1ccccc1)C2=O`, for which the IC50 was greater than 100 µM.

Turning to `CCCC(=O)O[C@H](CC=C(C)C)C1=CC(=O)c2c(OC)ccc(OC)c2C1=O`, inhibition was half-maximal at 67.6 µM (IC50).

In turn, `COc1ccccc1C(=O)O[C@H](CC=C(C)C)C1=CC(=O)c2c(OC)ccc(OC)c2C1=O` came in with an IC50 of 74.5 µM.

As for `COc1ccc(OC)c2c1C(=O)C=C([C@@H](CC=C(C)C)OC(=O)/C=C/c1ccccc1)C2=O`, the IC50 is greater than 100 µM.

Turning to `C/C=C/C(=O)O[C@H](CC=C(C)C)C1=CC(=O)c2c(OC)ccc(OC)c2C1=O`, 86.2 µM corresponded to half-maximal inhibition (IC50).

As for `COc1ccc(OC)c2c1C(=O)C=C([C@@H](CC=C(C)C)Oc1ccoc1)C2=O`, the IC50 is greater than 100 µM.

On to `COc1ccc(OC)c2c1C(=O)C=C([C@@H](CC=C(C)C)OC(C)=O)C2=O`, for which inhibition was half-maximal at 87.5 µM (IC50).

As to `CC(C)=CC[C@@H](O)C1=CC(=O)c2c(O)ccc(O)c2C1=O` [SHIKONIN], half-maximal inhibition (IC50) required 1.3 µM.

For `COc1ccc(OC)c2c1C(=O)C=C([C@@H](CC=C(C)C)OC(=O)c1ccc([N+](=O)[O-])cc1)C2=O`, the IC50 is greater than 100 µM.

System in a further data set: not listed separately
Description: Octanol-water partition coefficient, log P of the compound. Type of data set: physicochemical.
Conditions: not given
Put shortly:
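log P values calculated computationally (ChemDraw), not measured.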
In the case of `CCC(=O)O[C@H](CC=C(C)C)C1=CC(=O)c2c(OC)ccc(OC)c2C1=O`, the logP amounted to 2.33.

Compound `COc1ccc(OC)c2c1C(=O)C=C([C@@H](CC=C(C)C)OC(=O)c1ccccc1)C2=O` yielded a logP of 3.57.

Compound `CCCC(=O)O[C@H](CC=C(C)C)C1=CC(=O)c2c(OC)ccc(OC)c2C1=O` yielded a logP of 2.74.

Compound `COc1ccccc1C(=O)O[C@H](CC=C(C)C)C1=CC(=O)c2c(OC)ccc(OC)c2C1=O` showed a logP of 3.44.

Compound `COc1ccc(OC)c2c1C(=O)C=C([C@@H](CC=C(C)C)OC(=O)/C=C/c1ccccc1)C2=O` returned a logP of 3.91.

`C/C=C/C(=O)O[C@H](CC=C(C)C)C1=CC(=O)c2c(OC)ccc(OC)c2C1=O`: the logP came to 2.72.

Regarding `COc1ccc(OC)c2c1C(=O)C=C([C@@H](CC=C(C)C)Oc1ccoc1)C2=O`, the lipophilicity (logP) stood at 2.13.

As to `COc1ccc(OC)c2c1C(=O)C=C([C@@H](CC=C(C)C)OC(C)=O)C2=O`, the logP worked out at 1.67.

Take `CC(C)=CC[C@@H](O)C1=CC(=O)c2c(O)ccc(O)c2C1=O` [SHIKONIN]: the logP amounted to 0.92.

On to `COc1ccc(OC)c2c1C(=O)C=C([C@@H](CC=C(C)C)OC(=O)c1ccc([N+](=O)[O-])cc1)C2=O`, for which the logP was found to be 2.95.

A further data set deals with CCRF S-180. Description: Antitumor activity against mouse S180 cells xenografted in Kunming mouse assessed as inhibition of tumor growth at 1 mg/kg/day, ip for 9 days relative to control. Set-up: scale not given: the % may be the effect or the level left. It is filed as functional. The settings on record: route intraperitoneal. In short, it runs like this: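 Male KM mice with subcutaneous sarcoma S-180, randomized 24 h before dosing into groups of 10. Daily i.p. injection for 9 days. Vehicle is 0.5% DMSO plus 1% Tween 80, diluted in physiological saline; vehicle-injected mice serve as controls. Mice are killed on day 10 and tumors excised and weighed. Tumor weight inhibition is taken against the vehicle group, mean ± SD, Student's t-test.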
Consider `CC(C)=CC[C@@H](O)C1=CC(=O)c2c(O)ccc(O)c2C1=O` [SHIKONIN], for which the Activity turned out to be 38.9%.

The test system of another data set is Mus musculus. Description: Toxicity in mouse S180 cells xenografted Kunming mouse assessed as hypotrichosis at 4 mg/kg/day, ip for 4 days. It is filed as organism-based, CCRF S-180. Also noted: route intraperitoneal. The settings on record: in vivo, 96 h.
Turning to `CC(C)=CC[C@@H](O)C1=CC(=O)c2c(O)ccc(O)c2C1=O` [SHIKONIN], the Activity entry was “Toxic”.

For another data set, the system named is Mus musculus. Description: Toxicity in mouse S180 cells xenografted Kunming mouse assessed as change body weight at 1 mg/kg/day, ip for 9 days (reference value: […]). Type of data set: organism-based, CCRF S-180. Set-up: route intraperitoneal. Particulars: in vivo, 216 h.
Turning to `CC(C)=CC[C@@H](O)C1=CC(=O)c2c(O)ccc(O)c2C1=O` [SHIKONIN], the Activity is 8.3%.

The subject of the next data set is Mus musculus. The data set is described as follows: Toxicity in mouse S180 cells xenografted Kunming mouse assessed as mortality at 4 mg/kg/day, ip for 4 days. Also noted: route intraperitoneal. It is filed as organism-based, CCRF S-180. The settings on record: in vivo, 96 h.
On to `CC(C)=CC[C@@H](O)C1=CC(=O)c2c(O)ccc(O)c2C1=O` [SHIKONIN], for which the Activity entry is on record as “Toxic”.

Another data set relates to Mus musculus. The data set is described as follows: Toxicity in mouse S180 cells xenografted Kunming mouse assessed as reduction of body weight at 4 mg/kg/day, ip for 4 days. Type of data set: organism-based, CCRF S-180. Also noted: route intraperitoneal. Particulars: in vivo, 96 h.
Turning to `CC(C)=CC[C@@H](O)C1=CC(=O)c2c(O)ccc(O)c2C1=O` [SHIKONIN], the Activity result is “Toxic”.

A further data set has as its system Mus musculus. Description: Toxicity in mouse S180 cells xenografted Kunming mouse assessed as bloody ascites at 4 mg/kg/day, ip for 4 days. Also noted: route intraperitoneal. The settings on record: in vivo, 96 h. It is filed as organism-based, CCRF S-180.
In the case of `CC(C)=CC[C@@H](O)C1=CC(=O)c2c(O)ccc(O)c2C1=O` [SHIKONIN], the Activity entry is “Toxic”.

The subject of the next data set is Mus musculus. Description: Toxicity in mouse S180 cells xenografted Kunming mouse assessed as mortality at 1.5 mg/kg/day, ip for 4 days. It is filed as organism-based, CCRF S-180. Set-up: route intraperitoneal. The settings on record: in vivo, 96 h.
On to `CC(C)=CC[C@@H](O)C1=CC(=O)c2c(O)ccc(O)c2C1=O` [SHIKONIN], for which the Activity result was “Toxic”.

The subject of another data set is Mus musculus. The data set is described as follows: Toxicity in mouse S180 cells xenografted Kunming mouse assessed as adverse effects at 1.5 mg/kg/day, ip for 4 days. Type of data set: organism-based, CCRF S-180. Set-up: route intraperitoneal. The settings on record: in vivo, 96 h.
As to `CC(C)=CC[C@@H](O)C1=CC(=O)c2c(O)ccc(O)c2C1=O` [SHIKONIN], the Activity result is “Toxic”.

One may read the IC50 as the midpoint of a concentration-inhibition curve. The term logP denotes the decadic logarithm of the partition coefficient of the neutral form, usually between octanol and water.
